Results: ChEMBL document CHEMBL3259591, “Three new cembranoid-type diterpenes from Red Sea soft coral Sarcophyton glaucum: isolation and antiproliferative activity against HepG2 cells” (Eur J Med Chem, 2014)

Columns and labels:
PC-3 [1] = test: Induction of apoptosis in human PC3 cells assessed as increase in caspase-3 concentration by colorimetric assay relative to untreated control; format: functional
PC-3 [2] = test: Cell cycle arrest in human PC3 cells assessed as increase in cells at G0/G1-phase after 24 hrs by flow cytometry (reference value: 49.80 +/- 0.6%); format: functional
PC-3 [3] = test: Induction of apoptosis in human PC3 cells assessed as early apoptotic cells after 24 hrs using annexin V/propidium iodide double staining by flow cytometry (reference value: 0.00 %); format: functional
PC-3 [4] = test: Induction of apoptosis in human PC3 cells assessed as late apoptotic cells after 24 hrs using annexin V/propidium iodide double staining by flow cytometry (reference value: 0.03 %); format: functional
Vero = test: Cytotoxicity against african green monkey Vero cells after 96 hrs […]; format: cell-based; conditions: chlorocebus sabaeus
Outline: (§1)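 Cells seeded at 10 × 10^3/well and held 24 h at 37 °C, 5% CO2. Serum-free RPMI-1640 then added with sample at final 1000, 500, 200, 100, 50, 20, 10 µg/mL (DMSO ≤1% v/v). Incubated 96 h, then rinsed and fixed in 3.7% formaldehyde in saline for ≥20 min. IC50 taken as 50% loss of monolayer, from a straight-line fit of dose-response data.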

HepG2 [5] = test: Cytotoxicity against human HepG2 cells after 96 hrs by […]; format: functional, cell-based; conditions: HepG2, 96 h; outline: as §1
PC-3 [6] = test: Cytotoxicity against human PC3 cells after 96 hrs […]; format: functional, cell-based; conditions: PC-3, 96 h; outline: as §1
A549 = test: Cytotoxicity against human A549 cells after 96 hrs by […]; format: functional, cell-based; conditions: A549, 96 h; outline: as §1
PC-3 [7] = test: Cell cycle arrest in human PC3 cells assessed as reduction in cells at S-phase after 24 hrs by flow cytometry (reference value: 32.12 +/- 0.9%); format: functional; parameters: scale not given: the % may be the effect or the level left
PC-3 [8] = test: Induction of apoptosis in human PC3 cells assessed as viable cells after 24 hrs using annexin V/propidium iodide double staining by flow cytometry (reference value: 99.60 %); format: functional
PC-3 [9] = test: Induction of apoptosis in human PC3 cells assessed as necrotic cells after 24 hrs using annexin V/propidium iodide double staining by flow cytometry (reference value: 0.640.36 %); format: functional
MCF7 = test: Cytotoxicity against human MCF7 cells after 96 hrs by […]; format: functional, cell-based; conditions: MCF7, 96 h; outline: as §1
HepG2 [10] = test: Cell cycle arrest in human HepG2 cells assessed as reduction in cells at S-phase after 24 hrs by flow cytometry (reference value: 43.65 +/- 1.1%); format: functional; parameters: scale not given: the % may be the effect or the level left
HepG2 [11] = test: Induction of apoptosis in human HepG2 cells assessed as late apoptotic cells after 24 hrs using annexin V/propidium iodide double staining by flow cytometry (reference value: 0.01 %); format: functional
HepG2 [12] = test: Cell cycle arrest in human HepG2 cells assessed as increase in cells at G0/G1-phase after 24 hrs by flow cytometry (reference value: 44.74 +/- 0.6%); format: functional
HepG2 [13] = test: Induction of apoptosis in human HepG2 cells assessed as necrotic cells after 24 hrs using annexin V/propidium iodide double staining by flow cytometry (reference value: 0.64 %); format: functional
HepG2 [14] = test: Induction of apoptosis in human HepG2 cells assessed as viable cells after 24 hrs using annexin V/propidium iodide double staining by flow cytometry (reference value: 99.35 %); format: functional
HepG2 [15] = test: Induction of apoptosis in human HepG2 cells assessed as increase in caspase-3 concentration by colorimetric assay relative to untreated control; format: functional
HepG2 [16] = test: Induction of apoptosis in human HepG2 cells assessed as early apoptotic cells after 24 hrs using annexin V/propidium iodide double staining by flow cytometry (reference value: 0.00 %); format: functional

Row | SMILES | fold change (FC) (PC-3 [1]) | Activity (PC-3 [2]) [%] | Activity (PC-3 [3]) [%] | Activity (PC-3 [4]) [%] | Activity (Vero) | IC50 (HepG2 [5]) [µM] | IC50 (PC-3 [6]) [µM] | IC50 (A549) [µM] | Activity (PC-3 [7]) [%] | Activity (PC-3 [8]) [%] | Activity (PC-3 [9]) [%] | IC50 (MCF7) [µM] | Activity (HepG2 [10]) [%] | Activity (HepG2 [11]) [%] | Activity (HepG2 [12]) [%] | Activity (HepG2 [13]) [%] | Activity (HepG2 [14]) [%] | fold change (FC) (HepG2 [15]) | Activity (HepG2 [16]) [%]
1 | C=C1CC[C@@H]2[C@H]([C@@H]3[C@H](C)CC[C@H]13)C2(C)C | 2.1 | 64.83 | 1.63 | 2.18 | Non-toxic | 20 | 9.3 | 98.4 | 23.29 | 91.85 | 4.34 | 20 |  |  |  |  |  |  | 
2 | C/C1=C/C2OC(C)(CCCC/C(C)=C\CC1)C(O)C2C(C)C (stereo not drawn) |  |  |  |  | Non-toxic | 20 | 31.5 | 197 |  |  |  |  | 8.33 | 2.18 | 53.57 | 2.99 | 93.61 | 2.6 | 1.22
3 | CC1=C2CC[C@@H]3O[C@]3(C)CC/C(C)=C/CC/C(C)=C/[C@@H]2OC1=O |  |  |  |  | Non-toxic | 94 | 216 | 73.8 |  |  |  | 25 |  |  |  |  |  |  | 
4 | CC1=C2CC[C@H]3O[C@]3(C)CC/C(C)=C\CC/C(C)=C/[C@H]2OC1=O |  |  |  |  | Non-toxic | 20 | 112 | 201 |  |  |  | 29 | 7.11 | 1.76 | 51.9 | 3.08 | 93.93 | 2 | 1.23
5 | COc1cccc2c1C(=O)c1c(O)c3c(c(O)c1C2=O)C[C@@](O)(C(=O)CO)C[C@@H]3O[C@H]1C[C@H](N)[C@H](O)[C@H](C)O1 [DOXORUBICIN] |  |  |  |  | Non-toxic | 0.48 | 0.5 |  |  |  |  |  |  |  |  |  |  |  | 
